One block for each compound: values may come before it. The source made the active and inactive calls. The calls are words filed in the database; no cut-off is given here.
Assays:
[1] = target: T1, Peroxisome proliferator-activated receptor alpha (Homo sapiens) (UniProt Q07869); test: Agonist activity at human PPARalpha in human HepG2 cells co-transfected with PPRE3-TK-luc assessed as induction of transactivation activity at 10 uM by luciferase reporter gene assay relative to control; type: functional, cell-based
T1 sequence (whole entry): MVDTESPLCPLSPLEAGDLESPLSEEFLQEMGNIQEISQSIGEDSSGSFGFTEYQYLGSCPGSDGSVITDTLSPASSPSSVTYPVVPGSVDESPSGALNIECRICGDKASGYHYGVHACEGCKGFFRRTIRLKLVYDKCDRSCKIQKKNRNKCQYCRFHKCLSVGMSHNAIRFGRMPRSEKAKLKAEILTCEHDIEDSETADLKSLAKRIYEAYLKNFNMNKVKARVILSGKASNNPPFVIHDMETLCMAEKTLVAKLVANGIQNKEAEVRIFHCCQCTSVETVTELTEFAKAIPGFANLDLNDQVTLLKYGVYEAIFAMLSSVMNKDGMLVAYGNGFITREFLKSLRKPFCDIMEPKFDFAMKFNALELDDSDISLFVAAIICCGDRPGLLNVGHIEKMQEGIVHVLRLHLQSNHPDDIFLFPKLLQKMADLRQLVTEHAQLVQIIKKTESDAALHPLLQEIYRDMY
How it was run: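 HepG2 cells were transfected with pSG5 vector carrying human PPARα cDNA and co-transfected with PPRE3-TK-luc. Firefly luciferase was read and normalised to β-galactosidase activity measured in an ELISA reader. Compound was tested at 10 µM. Results are expressed as fold induction versus vehicle (1% DMSO).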

Rattus norvegicus [2] = test: Antihyperlipidemic activity in Sprague-Dawley rat assessed as reduction of serum triglycerides level at 3 mg/kg, po qd for 14 days relative to control; type: functional; parameters: scale not given: the % may be the effect or the level left
How it was run: (§1)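 Male Sprague–Dawley rats were fed a high-cholesterol diet for 15 days, then given vehicle or compound by oral gavage once daily for 14 days. Serum TG, total cholesterol, LDL-C and HDL-C were measured. Results are expressed as % change versus vehicle (n = 9).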

Rattus norvegicus [3] = test: Antihyperlipidemic activity in Sprague-Dawley rat assessed as reduction of serum total cholesterol level at 3 mg/kg, po qd for 14 days relative to control; type: functional; parameters: scale not given: the % may be the effect or the level left; how it was run: as §1
[4] = Tmax in Wistar rat at 30 mg/kg, po; type: ADME, organism-based; parameters: dose 30 mg/kg, route oral; details: in vivo
How it was run: (§2)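 Single oral dose of 30 mpk to fasted male Wistar rats (n = 6). Plasma concentrations were measured by LC–MS, and Tmax, Cmax, T1/2 and AUC(0–∞) were derived. Values are given as mean ± SD.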

[5] = Cmax in Wistar rat at 30 mg/kg, po; type: ADME, organism-based; parameters: dose 30 mg/kg, route oral; details: in vivo; how it was run: as §2
Mus musculus [6] = test: Antihyperglycemic activity in db/db mouse assessed as reduction of serum glucose level at 3 mg/kg, po qd for 7 days relative to control; type: functional; parameters: scale not given: the % may be the effect or the level left
How it was run: (§3)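 Male db/db mice aged 6–8 weeks were dosed orally once daily for 7 days. Serum triglycerides and glucose were then measured. Results are expressed as % change versus vehicle-treated controls (n = 6).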

Rattus norvegicus [7] = test: Antihyperlipidemic activity in Sprague-Dawley rat assessed as reduction of serum LDL-cholesterol level at 3 mg/kg, po qd for 14 days relative to control; type: functional; parameters: scale not given: the % may be the effect or the level left; how it was run: as §1
Mus musculus [8] = test: Antihyperlipidemic activity in db/db mouse assessed as reduction of serum triglycerides level at 3 mg/kg, po qd for 7 days relative to control; type: functional; parameters: scale not given: the % may be the effect or the level left; how it was run: as §3
Rattus norvegicus [9] = test: Antihyperlipidemic activity in Sprague-Dawley rat assessed as increase of serum HDL-cholesterol level at 3 mg/kg, po qd for 14 days relative to control; type: functional; how it was run: as §1
[10] = Half life in Wistar rat at 30 mg/kg, po; type: ADME, organism-based; parameters: dose 30 mg/kg, route oral; details: in vivo; how it was run: as §2
[11] = AUC (0 to infinity) in Wistar rat at 30 mg/kg, po; type: ADME, organism-based; parameters: time infinity, dose 30 mg/kg, route oral; details: plasma; how it was run: as §2
Rattus norvegicus [12] = test: Antihyperlipidemic activity in Sprague-Dawley rat assessed as increase of serum HDL-cholesterol level at 30 mg/kg, po qd for 14 days relative to control; type: functional; how it was run: as §1
Rattus norvegicus [13] = test: Antihyperlipidemic activity in Sprague-Dawley rat assessed as reduction of serum total cholesterol level at 30 mg/kg, po qd for 14 days relative to control; type: functional; parameters: scale not given: the % may be the effect or the level left; how it was run: as §1
Mus musculus [14] = test: Antihyperlipidemic activity in db/db mouse assessed as reduction of serum triglycerides level at 30 mg/kg, po qd for 7 days relative to control; type: functional; parameters: scale not given: the % may be the effect or the level left; how it was run: as §3
Rattus norvegicus [15] = test: Antihyperlipidemic activity in Sprague-Dawley rat assessed as reduction of serum triglycerides level at 30 mg/kg, po qd for 14 days relative to control; type: functional; parameters: scale not given: the % may be the effect or the level left; how it was run: as §1
Mus musculus [16] = test: Antihyperglycemic activity in db/db mouse assessed as reduction of serum glucose level at 30 mg/kg, po qd for 7 days relative to control; type: functional; parameters: scale not given: the % may be the effect or the level left; how it was run: as §3
Rattus norvegicus [17] = test: Antihyperlipidemic activity in Sprague-Dawley rat assessed as reduction of serum LDL-cholesterol level at 30 mg/kg, po qd for 14 days relative to control; type: functional; parameters: scale not given: the % may be the effect or the level left; how it was run: as §1

- fold change (FC) [1]: 14.7
Structure (SMILES): Cc1ccc(-c2nc(COc3ccc(C[C@H]4CO[C@@](C)(C(=O)O)OC4)cc3)c(C)o2)cc1

- fold change (FC) [1]: 1.63
Structure (SMILES): C/C(=N\OCCOc1ccc(C[C@H]2CO[C@@](C)(C(=O)O)OC2)cc1)c1ccc2c(c1)CCCC2

- Tmax [4]: 0.61 h
- Cmax [5]: 120 ng/mL
- fold change (FC) [1]: 15
- half-life [10]: 14 h
- AUC(0-inf) [11]: 1420 ng·h/mL
Structure (SMILES): COc1ccc(/C(C)=N/OCCOc2ccc(C[C@H]3CO[C@@](C)(C(=O)O)OC3)cc2)cc1
- Activity (Rattus norvegicus [2]): -54%
- Activity (Rattus norvegicus [3]): -56%
- Activity (Mus musculus [6]): -45%
- Activity (Rattus norvegicus [7]): -68%
- Activity (Mus musculus [8]): -53%
- Activity (Rattus norvegicus [9]): 68%

- fold change (FC) [1]: 1.37
Structure (SMILES): C/C(=N\OCCOc1ccc(C[C@H]2CO[C@@](C)(C(=O)O)OC2)cc1)c1ccc(S(C)(=O)=O)cc1

- fold change (FC) [1]: 10.8
Structure (SMILES): C/C(=N\OCCOc1ccc(C[C@H]2CO[C@@](C)(C(=O)O)OC2)cc1)c1ccc(C)cc1

- fold change (FC) [1]: 3.48
Structure (SMILES): C/C(=N\OCCOc1ccc(C[C@H]2CO[C@@](C)(C(=O)O)OC2)cc1)c1ccc(OC(F)(F)F)cc1

- fold change (FC) [1]: 3.61
Structure (SMILES): COc1ccc(/C(C)=N/OCCOc2ccc(C[C@H]3CO[C@@](C)(C(=O)O)OC3)cc2)cc1OC

- fold change (FC) [1]: 2.36
Structure (SMILES): C/C(=N\OCCOc1ccc(C[C@H]2CO[C@@](C)(C(=O)O)OC2)cc1)c1cccnc1

- fold change (FC) [1]: inactive
Structure (SMILES): CN(CCOc1ccc(CC2SC(=O)NC2=O)cc1)c1ccccn1 (configuration not stated)

- fold change (FC) [1]: 1.76
Structure (SMILES): C/C(=N\OCCOc1ccc(C[C@H]2CO[C@@](C)(C(=O)O)OC2)cc1)c1ccc2ccccc2c1

- fold change (FC) [1]: 10.5
Structure (SMILES): C/C(=N\OCCOc1ccc(C[C@H]2CO[C@@](C)(C(=O)O)OC2)cc1)c1ccc(F)cc1

- Tmax [4]: 0.65 h
- fold change (FC) [1]: 12.7
- half-life [10]: 1.99 h
Structure (SMILES): Cc1ccc(-c2nc(CCCC[C@H]3CO[C@@](C)(C(=O)O)OC3)c(C)o2)cc1
- Activity (Rattus norvegicus [12]): 62%
- Activity (Rattus norvegicus [13]): -49%
- Activity (Mus musculus [14]): -54%
- Activity (Rattus norvegicus [15]): -51%
- Activity (Mus musculus [16]): -43%
- Activity (Rattus norvegicus [17]): -58%

- fold change (FC) [1]: 5.79
Structure (SMILES): C/C(=N\OCCOc1ccc(C[C@H]2CO[C@@](C)(C(=O)O)OC2)cc1)c1ccc(C(F)(F)F)cc1

- fold change (FC) [1]: 10.8
Structure (SMILES): C/C(=N\OCCOc1ccc(C[C@H]2CO[C@@](C)(C(=O)O)OC2)cc1)c1ccccc1
